# Experimental data published in article PMC9401544 (Clinical Cancer Research, 2021).
# Assays:
# [1] = tested on: tenosynovial giant cell tumor (TGCT); details: patients with TGCT, usually; cited from earlier work
# [2] = tested on: tenosynovial giant cell tumor (TGCT); assay: Tumor response by RECIST 1.1; format: in vivo, human
# patients with TGCT = details: cited from earlier work
# [3] = tested on: advanced solid tumors (MEC, GIST, ATC, malignant effusions, miscellaneous tumor types); format: in vivo, human
# Method in brief: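 Adults with advanced, incurable tumours received 1,000 mg/day, split 600 mg morning and 400 mg evening, continued to progression or unacceptable toxicity. Response was assessed locally by imaging at baseline and every 2 months per RECIST version 1.1, with readings not blinded to visit order. Data cutoff was 31 January 2018.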
# [4] = tested on: patients with advanced solid tumors (TGCT and non-TGCT cohorts); assay: Safety: adverse events, laboratory assessments, ECG; format: in vivo, human
# [5] = tested on: patients with advanced solid tumors (TGCT and non-TGCT cohorts); assay: Drug exposure: treatment duration, dose reductions, drug holidays; format: in vivo, human
# Method in brief: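 Adult patients at 12 US centres took 1,000 mg/day (600 mg morning, 400 mg evening) until progression or unacceptable toxicity. Dose changes, usually in 200 mg/day steps, and temporary holds for toxicity or other reasons were allowed. Exposure was tallied to the 31 January 2018 cutoff. Months were computed as days divided by 30.4167.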
# [6] = tested on: tenosynovial giant cell tumor (TGCT); details: 3 of the 4 TGCT patients; cited from earlier work
# [7] = 13 TGCT subjects that remained on treatment, as of February 2021
smiles,measurement,setting,value
FC(F)(F)c1ccc(CNc2ccc(Cc3c[nH]c4ncc(Cl)cc34)cn2)cn1 [pexidartinib],time to radiologic response,[1],≤ 4 months
same,median DOR,[2]; [7],"1,529 days"
same,median PFS,[2]; [7],"1,764 days"
same,"patients with TGCT who achieved a response, RECIST 1.1","[2]; CR + PR, of 39 FAS",24 patients
same,"PR, RECIST 1.1",[2]; TGCT,22 patients
same,"complete response (CR), RECIST 1.1",[2]; TGCT,2 patients
same,"patients who progressed while on therapy, modified tumor response criteria",[2]; TGCT,3 patients
same,"patients with SD that lasted for at least 6 months, RECIST 1.1",[2]; TGCT,8 patients
same,patients with at least a 50% reduction in sum of longest tumor diameter,[2]; TGCT,Fifteen
same,"disease control rate (DCR = CR + PR + SD), RECIST 1.1",[2]; TGCT FAS (n = 39),82%
same,"disease control rate (DCR = CR + PR + SD), RECIST 1.1",[2]; TGCT efficacy-evaluable (n = 37),86%
same,"objective response rate (ORR), RECIST 1.1 per local reading",[2]; TGCT efficacy-evaluable population (n = 37),65%
same,25th percentile for duration of response (DOR),"[2]; TGCT, RECIST 1.1",943 days
same,"ORR, RECIST 1.1",[2]; both the FAS and efficacy-evaluable TGCT populations,over 60%
same,time of presentation of serious liver toxicity,"patients with TGCT; all cases, weeks of treatment",≤ 8 weeks
same,"isolated aminotransferase elevations, share of hepatic adverse reactions",patients with TGCT; long-term treatment,> 90%
same,patients with prolonged (>6 months) SD,[3]; non-TGCT,6 patients
same,median progression-free survival (PFS),[3]; non-TGCT patients,56 days
same,patients with partial response (PR),[3]; non-TGCT population (n = 52),1 patients
same,patients with stable disease (SD) as best response,[3]; non-TGCT population (n = 52),Fifteen
same,cases meeting Hy's law criteria,[4]; all 91 patients,no cases that met criteria for Hy's law
same,"decreases in platelets, hemoglobin, white blood cells (neutrophils, lymphocytes): grade",[4]; all patients,generally grade 2 or less
same,electrocardiogram abnormalities,[4]; all patients,No patient had clinically significant electrocardiogram abnormalities
same,"AST increase, treatment-related AE of grade ≥ 3",[4]; non-TGCT patients,4%
same,"fatigue, treatment-related AE of grade ≥ 3",[4]; non-TGCT patients,6%
same,"hypophosphatemia, treatment-related AE of grade ≥ 3",[4]; non-TGCT patients,4%
same,patients with grade 3 elevations in aminotransferase levels,[4]; of the 91 patients,6 patients
same,"alanine aminotransferase increase, grade ≥ 3 treatment-related AE",[4]; patients with TGCT,10%
same,"aspartate aminotransferase (AST) increase, grade ≥ 3 treatment-related AE",[4]; patients with TGCT,8%
same,"hypophosphatemia, grade ≥ 3 treatment-related AE",[4]; patients with TGCT,10%
same,"nausea, treatment-related AE",[4]; patients with TGCT,56%
same,"periorbital edema, treatment-related AE",[4]; patients with TGCT,39%
same,"pruritus, treatment-related AE",[4]; patients with TGCT,31%
same,patients who had a drug holiday,[5]; of the 39 patients with TGCT,27 (69%) n (%)
same,patients who required dose reduction,[5]; of the 39 patients with TGCT,24 (62%) n (%)
same,patients who experienced a drug holiday,[5]; of the 91 patients,40 (44%) n (%)
same,patients who required dose reduction,[5]; of the 91 patients,30 (33%) n (%)
same,RECIST response in patients who had previously received other TKI treatment,[6],75%
